Marks after values point to notes of the source that are not given here.
Assays:
[1] = tested on: NCI–H226; experiment: In vitro antiproliferative assay; assay type: cell-based, human; conditions: for mean optical densities: 48 h, SRB, 515 nm
How it was run: (§1)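 NCI-sourced cells grown in DMEM with 10% FBS, penicillin 25 U/mL and streptomycin 25 U/mL (37 °C, 5% CO2, 95% humidity). 5000–40,000 viable cells/well attached 24 h, then fresh medium with test compound at 0, 0.1, 1.0, 10 or 100 μM for 48 h. TCA-fixed (10%, 1 h RT), 0.4% SRB stain 60 min, acetic acid wash, Tris-solubilised dye read at 515 nm. GI50 and TGI calculated; triplicates, mean ± SD.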

[2] = tested on: MCF7; experiment: In vitro antiproliferative assay; assay type: cell-based, human; conditions: for mean optical densities: 48 h, SRB, 515 nm
How it was run: as §1

[3] = In vivo pharmacokinetics in rats; design: species or system Male albino Wistar rats; conditions: male, Wistar, rat, plasma, po, 5 mg/kg
How it was run: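 Rats were given test compound at 5 mg/kg BW orally. Blood was drawn hourly over 24 h (24 samples) into Na2EDTA tubes, and plasma was quantified by UPLC. Cmax, Tmax and AUC0-t were taken from the plasma concentration-time curve. K came from the terminal log-linear slope, and AUC0→∞ was calculated as AUC0-t + Clast/K.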

[4] = tested on: NCI–H322 M; experiment: In vitro antiproliferative assay; assay type: cell-based, human; conditions: 48 h; for mean optical densities: NCI–H322 M, SRB, 515 nm
How it was run: as §1

[5] = tested on: NCI–H522; experiment: In vitro antiproliferative assay; assay type: cell-based, human; conditions: for mean optical densities: 48 h, SRB, 515 nm
How it was run: as §1

[6] = tested on: five cell lines originating from human lungs; experiment: In vitro antiproliferative assay; assay type: cell-based; conditions: read-out: IC50 range
How it was run: as §1

[7] = tested on: HOP-62; experiment: In vitro antiproliferative assay; assay type: cell-based, human; conditions: for mean optical densities: 48 h, SRB, 515 nm
How it was run: as §1

[8] = tested on: A549; experiment: In vitro antiproliferative assay; assay type: cell-based, human; conditions: for mean optical densities: 48 h, SRB, 515 nm
How it was run: as §1

[9] = tested on: A549/ATCC; experiment: In vitro antiproliferative assay; assay type: cell-based, human; conditions: for mean optical densities: A549/ATCC, 48 h, SRB, 515 nm
How it was run: as §1

[10] = tested on: K-562; experiment: In vitro antiproliferative assay; assay type: cell-based, human; conditions: for mean optical densities: 48 h, SRB, 515 nm
How it was run: as §1

Compound: CCNc1nc2ccccc2c2c(=O)c3cc(Cl)ccc3sc12 [RXn-02, 10-chloro-6-(ethylamino)-12H-thiochromeno[2,3-c] quinolin-12-one]
- IC50 ([1]; Homo sapiens, NCI-H226, 48 h): 33.2 µM
- mean optical densities ([1]; NCI–H226, RXn-02 0.1 μM): 2.389
- mean optical densities ([1]; NCI–H226, RXn-02 1.0 μM): 2.367
- mean optical densities ([1]; NCI–H226, RXn-02 10 μM): 2.142*
- mean optical densities ([1]; NCI–H226, RXn-02 100 μM): 1.704**
- IC50 ([2]; Homo sapiens, MCF7, 48 h): 0.047 µM
- mean optical densities ([2]; MCF7, RXn-02 0.1 μM): 1.083
- mean optical densities ([2]; MCF7, RXn-02 1.0 μM): 0.873
- mean optical densities ([2]; MCF7, RXn-02 10 μM): 0.735***
- mean optical densities ([2]; MCF7, RXn-02 100 μM): 0.699***
- AUC(0-t) [3]: 18900 ng·h/mL
- Cmax [3]: 1760 ng/mL
- IC50 ([4]; Homo sapiens, NCI-H322M): 69.5 µM
- mean optical densities ([4]; RXn-02 0.1 μM): 1.491
- mean optical densities ([4]; RXn-02 1.0 μM): 1.386
- mean optical densities ([4]; RXn-02 10 μM): 1.209*
- mean optical densities ([4]; RXn-02 100 μM): 1.020*
- IC50 ([5]; Homo sapiens, NCI-H522, 48 h): 24.8 µM
- mean optical densities ([5]; NCI–H522, RXn-02 0.1 μM): 2.405
- mean optical densities ([5]; NCI–H522, RXn-02 1.0 μM): 2.362
- mean optical densities ([5]; NCI–H522, RXn-02 10 μM): 2.110*
- mean optical densities ([5]; NCI–H522, RXn-02 100 μM): 1.395**
- IC50 [6]: 33.2 to 69.5 µM
- mean optical densities ([7]; HOP-62, RXn-02 0.1 μM): 1.859
- mean optical densities ([7]; HOP-62, RXn-02 1.0 μM): 1.761
- mean optical densities ([7]; HOP-62, RXn-02 10 μM): 1.463*
- mean optical densities ([7]; HOP-62, RXn-02 100 μM): 0.319***
- IC50 ([7]; Homo sapiens, HOP-62, 48 h): 13.3 µM
- mean optical densities ([8]; A549, RXn-02 0.1 μM): 1.997
- mean optical densities ([8]; A549, RXn-02 1.0 μM): 1.883
- mean optical densities ([8]; A549, RXn-02 10 μM): 1.602**
- mean optical densities ([8]; A549, RXn-02 100 μM): 1.129**
- IC50 ([8]; Homo sapiens, A549, 48 h): 48.1 µM
- mean optical densities ([9]; RXn-02 0.1 μM): 1.997
- mean optical densities ([9]; RXn-02 1.0 μM): 1.883
- mean optical densities ([9]; RXn-02 10 μM): 1.602**
- mean optical densities ([9]; RXn-02 100 μM): 1.129**
- IC50 ([9]; Homo sapiens, A549, 48 h): 48.1 µM
- IC50 ([10]; Homo sapiens, K562, 48 h): 100 µM
- mean optical densities ([10]; K-562, RXn-02 0.1 μM): 1.771
- mean optical densities ([10]; K-562, RXn-02 1.0 μM): 1.668
- mean optical densities ([10]; K-562, RXn-02 10 μM): 1.242
- mean optical densities ([10]; K-562, RXn-02 100 μM): 1.056*

From publication PMC9272679 (Computers in Biology and Medicine, 2022)
